Experimental data taken from ChEMBL document CHEMBL1157364, “Rapamycin reduces CCR5 density levels on CD4 T cells, and this effect results in potentiation of enfuvirtide (T-20) against R5 strains of human immunodeficiency virus type 1 in vitro” (Antimicrob Agents Chemother, 2007).
Activity calls are given as the source filed them. The rule behind the calls is not given here.

Legend:
[1] = system: Human immunodeficiency virus 1; assay: Antiviral activity against HIV1 X4 assessed as inhibition of cell-cell fusion between X4-envelope expressing HEK293T cells and CD8 depleted human PBMCs pretreated for 6 days; format: functional, organism-based; conditions: Human immunodeficiency virus 1, X4, HEK-293T
Procedure, shortened: (§1)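 Target cells were CD8-depleted PBMCs pretreated 6 days with RAPA and labeled with calcein-AM. Effectors were 293T cells transfected with JRFL (R5) or HXB2 (X4) Env plus Rev, loaded with CMTMR on day 2. Cells cocultured 1:3 ± T-20 for 2.5 h at 37°C in HEPES-DMEM pH 7.2 with BSA 1 mg/ml. Double-positive cells scored by microscopy, ≥100 cells, normalized to no-T-20 fusion. EC50 from F = 100/(1 + Ci/EC50).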

[2] = system: Human immunodeficiency virus 1; assay: Antiviral activity against HIV1 R5 in human PBMC assessed as fractional inhibition of viral replication; format: functional, organism-based; conditions: Human immunodeficiency virus 1, R5
Procedure, shortened: (§2)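 Fixed-ratio combination in PBMC p24 infectivity assays (RAPA pretreatment, MOI 0.001, p24 ELISA day 4). Each drug tested alone in twofold dilutions, RAPA 0.125–2 nM and T-20 2.5–40 nM, and in a 1/20 RAPA/T-20 molar ratio. Median-effect (Chou) analysis gave Dm, m, r, combination index and dose reduction index.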

[3] = system: Human immunodeficiency virus 1; assay: Antiviral activity against HIV1 R5 in human PBMC assessed as fractional inhibition of viral replication at 1 nM; format: functional; procedure, shortened: as §2
[4] = system: Human immunodeficiency virus 1; assay: Antiviral activity against HIV1 R5 in human PBMC assessed as fractional inhibition of viral replication at 0.5 nM; format: functional; procedure, shortened: as §2
PBMC [5] = assay: Effect on cell viability of human PBMC at 0.03 to 1 nM after 14 days by trypan blue staining; format: cell-based; conditions: 336 h, 0.001 µM
Procedure, shortened: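 PBMCs cultured with IL-2 and RAPA for 14 days; viability by trypan blue staining. Means ± SD from seven donors.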

PBMC [6] = assay: Reduction of CCR5 density on human sPBMC at 0.1 to 1 nM after 6 days by quantitative fluorescence-activated cell sorting; format: functional, cell-based
Procedure, shortened: (§3)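 PBMCs cultured 6 days with IL-2 and RAPA. Blocked 30 min at room temperature (PBS with 2% human serum, 5% horse serum, 0.1% azide), then stained 30 min with PE antibodies. Surface molecules per cell from FL-2 by Quantibrite-PE bead regression, PE/antibody ratio 1:1. Means ± SD from seven donors; Student's t test versus untreated.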

[7] = system: Human immunodeficiency virus 1; assay: Antiviral activity against HIV1 ADA in human PBMC assessed as reduction of p24 antigen levels after 4 days of infection; format: functional, organism-based
Procedure, shortened: (§4)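 PBMCs cultured 6 days with IL-2 (100 U/ml) plus RAPA, then exposed 2 h to HIV-1 ADA (R5) or IIIb (X4) at MOI 0.001, washed three times with PBS, and kept in IL-2 medium with drugs. p24 in supernatant by ELISA on day 4 after infection. Means ± SD of independent experiments.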

[8] = system: Human immunodeficiency virus 1; assay: Antiviral activity against HIV1 R5 in human PBMC assessed as fractional inhibition of viral replication at 0.125 nM; format: functional; procedure, shortened: as §2
PBMC [9] = assay: Reduction of CD4 density on human PBMC at 1 nM after 6 days by quantitative fluorescence-activated cell sorting; format: functional; design: scale not given: the % may be the effect or the level left; procedure, shortened: as §3
[10] = system: Human immunodeficiency virus 1; assay: Antiviral activity against HIV1 R5 assessed as inhibition of cell-cell fusion between R5-envelope expressing HEK293T cells and CD8 depleted human PBMCs pretreated for 6 days; format: functional, organism-based; conditions: Human immunodeficiency virus 1, R5, HEK-293T; procedure, shortened: as §1
[11] = system: Human immunodeficiency virus 1; assay: Antiviral activity against HIV1 ADA in human PBMC assessed as reduction of p24 antigen levels; format: functional, organism-based; conditions: Human immunodeficiency virus 1, ADA; procedure, shortened: as §4
[12] = system: Human immunodeficiency virus 1; assay: Antiviral activity against HIV1 R5 in human PBMC assessed as fractional inhibition of viral replication at 2 nM; format: functional; procedure, shortened: as §2
PBMC [13] = assay: Reduction of CXCR4 density on human PBMC at 0.1 to 1 nM after 6 days by quantitative fluorescence-activated cell sorting; format: functional, cell-based; procedure, shortened: as §3
[14] = system: Human immunodeficiency virus 1; assay: Antiviral activity against HIV1 R5 in human PBMC assessed as fractional inhibition of viral replication at 0.250 nM; format: functional; procedure, shortened: as §2
PBMC [15] = assay: Effect on cell viability of human PBMC pretreated for 14 days by trypan blue staining; conditions: 336 h
[16] = system: Human immunodeficiency virus 1; assay: Antiviral activity against HIV1 X4 in human PBMC assessed as reduction of p24 antigen levels; format: functional, organism-based; conditions: Human immunodeficiency virus 1, X4; procedure, shortened: as §4
[17] = system: Human immunodeficiency virus 1; assay: Antiviral activity against HIV1 R5 in human PBMC assessed as fractional inhibition of viral replication at 2.5 nM; format: functional; procedure, shortened: as §2
[18] = system: Human immunodeficiency virus 1; assay: Antiviral activity against HIV1 R5 in human PBMC assessed as fractional inhibition of viral replication at 10 nM; format: functional; procedure, shortened: as §2
[19] = system: Human immunodeficiency virus 1; assay: Antiviral activity against HIV1 R5 in human PBMC assessed as fractional inhibition of viral replication at 40 nM; format: functional; procedure, shortened: as §2
[20] = system: Human immunodeficiency virus 1; assay: Antiviral activity against HIV1 R5 in human PBMC assessed as fractional inhibition of viral replication at 5 nM; format: functional; procedure, shortened: as §2
[21] = system: Human immunodeficiency virus 1; assay: Antiviral activity against HIV1 R5 in human PBMC assessed as fractional inhibition of viral replication at 20 nM; format: functional; procedure, shortened: as §2

Which results are given for `CO[C@H]1C[C@@H]2CC[C@@H](C)[C@@](O)(O2)C(=O)C(=O)N2CCCC[C@H]2C(=O)O[C@H]([C@H](C)C[C@@H]2CC[C@@H](O)[C@H](OC)C2)CC(=O)[C@H](C)/C=C(\C)[C@@H](O)[C@@H](OC)C(=O)[C@H](C)C[C@H](C)/C=C/C=C/C=C/1C` [SIROLIMUS]?
EC50 [1]: 1.3 nM; EC50 [2]: 0.18 nM; Activity [3]: 0.85; Activity [4]: 0.78; Activity (PBMC [5]): Non-toxic; Activity (PBMC [6]): Active; Activity [7]: Active; Activity [8]: 0.34; Activity (PBMC [9]): 15%; EC50 [10]: 0.1 nM; EC50 [11]: 0.15 nM; Activity [12]: 0.92; Activity (PBMC [13]): inactive; Activity [14]: 0.66; Activity (PBMC [15]): Non-toxic

With enfuvirtide as the compound, how does the EC50 [16] read?
Its EC50 is 2.5 nM.

And the EC50 [2]?
The EC50 was 12.9 nM.

What about the Activity [17] of the same compound?
The Activity was 0.23.

And the Activity [18]?
The Activity was 0.5.

And the Activity [19]?
Its Activity is 0.73.

What about the Activity [20] of the same compound?
Its Activity is 0.24.

What about the Activity [21] of the same compound?
The Activity was 0.57.

What about the EC50 [11] of the same compound?
Its EC50 is 10 nM.
